Results taken from BindingDB's records for doi:10.1016/j.ejmech.2015.10.033 (Kyungpook National University, 2015).

Biological target: T1, Polyphenol oxidase 2 (Agaricus bisporus, UniProt O42713)
T1 sequence (O42713 whole entry): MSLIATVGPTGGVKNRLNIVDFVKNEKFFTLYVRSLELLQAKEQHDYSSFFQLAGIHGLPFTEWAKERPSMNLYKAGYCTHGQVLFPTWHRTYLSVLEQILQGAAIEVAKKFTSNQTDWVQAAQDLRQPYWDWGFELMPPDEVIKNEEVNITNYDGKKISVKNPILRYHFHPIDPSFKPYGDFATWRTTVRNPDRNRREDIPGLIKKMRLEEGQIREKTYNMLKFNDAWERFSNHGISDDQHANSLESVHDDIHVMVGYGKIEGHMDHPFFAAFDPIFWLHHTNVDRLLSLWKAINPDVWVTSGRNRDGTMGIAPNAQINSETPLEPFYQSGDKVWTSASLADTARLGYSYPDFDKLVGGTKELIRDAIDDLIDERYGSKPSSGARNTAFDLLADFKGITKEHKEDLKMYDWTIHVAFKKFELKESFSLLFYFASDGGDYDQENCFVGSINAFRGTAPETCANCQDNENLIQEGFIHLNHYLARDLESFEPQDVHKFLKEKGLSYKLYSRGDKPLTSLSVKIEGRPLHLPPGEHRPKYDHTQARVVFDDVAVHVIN
Test: Non-competitive inhibition of mushroom tyrosinase using L-tyrosine as substrate by Lineweaver-Burk plots analysis
Outline: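 Absorbance at 475 nm read at 30 °C in PBS with 5% DMSO. Global nonlinear Michaelis–Menten fitting over four inhibition models gave Vmax, Km, Kic and Kiu, with the model chosen by minimal χ2.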

SMILES	Ki [nM]
NC(=S)c1ccccn1	2700
NC(=S)c1ccccc1	700
NC(=S)c1ccncc1	22300
CCc1cc(C(N)=S)ccn1 [CHEBI:4885]	1900
CCCc1cc(C(N)=S)ccn1 [Ektebin]	2400
NC(=S)c1cccnc1 [thionicotinamide]	4300
